Compound activity as filed in PubChem BioAssay.
CTSL1 counter: blocks F. hepatica cathepsin L1 in PFM18AAP counter-screen. 0.49% of 300,000 active. AID 1906. inhibition, % at 5.96 µM. recombinant F. hepatica cathepsin L1, Z-Leu-Arg-MCA fluorescence;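 active = inhibition above the mean of all tested compounds plus 3 SD, set per screening campaign, cut at about 17% in these data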;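 also: 0% = plate median of test compound wells and 100% = 1 µM Z-Phe-Ala-diazomethylketone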
TDP2 absorb: blocks human TDP2 phosphodiesterase activity. O95551. recombinant TDP2, T5PNP hydrolysis, p-nitrophenol absorbance 415 nm. inhibition, % at 12.8 µM. 0.34% of 370,000 active. AID 720702;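 active = inhibition above the mean of all tested compounds plus 3 SD, set per campaign, cut at about 25% in these data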;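 also: 0% = DMSO with enzyme and 100% = buffer with substrate but no TDP2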
Target sequence (O95551 whole entry, looked up): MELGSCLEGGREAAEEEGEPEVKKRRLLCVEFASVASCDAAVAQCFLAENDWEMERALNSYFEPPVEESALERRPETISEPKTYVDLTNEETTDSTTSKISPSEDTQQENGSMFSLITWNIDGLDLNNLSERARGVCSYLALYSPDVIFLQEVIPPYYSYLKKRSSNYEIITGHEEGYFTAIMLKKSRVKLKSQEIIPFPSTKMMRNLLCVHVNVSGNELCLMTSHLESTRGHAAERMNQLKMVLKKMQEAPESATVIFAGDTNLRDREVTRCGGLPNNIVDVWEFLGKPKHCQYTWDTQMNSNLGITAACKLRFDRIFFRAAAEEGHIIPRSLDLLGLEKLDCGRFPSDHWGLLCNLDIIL
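Assay system: Recombinant human TDP2 | Quantity: 120 nM TDP2 per well | Incubation: 2 h at 37 °C | Signal: Epi absorbance | Evaluation: Percent inhibition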
HKDC1 inh: blocks human hexokinase HKDC1 activity | Q2TB90 | recombinant HKDC1, G6PDH/diaphorase resazurin coupled fluorescence | inhibition, % at 20 µM | 0.16% of 340,000 active;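 active = inhibition above about 35% when tested at 20 µM, limit read from the data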;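 also: plate controls were DMSO wells with enzyme for no effect and DMSO wells lacking enzyme for full effect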
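System: Recombinant HKDC1 hexokinase | Amount: HKDC1 at 5 µg/mL | Reagent: Glucose with 1 mM ATP | Doses: Single 20 µM dose | Incubation: Reaction time 90 min, room temperature, protected from light | Signal: Coupled resazurin fluorescence, excitation 525 nm, emission 613 nm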
UCH37 inh: inhibitors of human deubiquitinating enzyme UCH37. Q9Y5K5. purified proteasome/UCH37, Ub-AMC cleavage fluorescence. inhibition, % (test concentration not listed). 0.33% of 330,000 active. AID 588478;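 active = mean inhibition over replicate wells above about 20%, limit read from the data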;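 also: 0% = compound-free wells with enzyme and 100% = wells lacking proteasome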
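system = Proteasome-associated human UCH37 deubiquitinase | amount = 0.15 nM proteasome as dispensed | medium = pH 7.4 Tris-HCl (50 mM) with ovalbumin, ATP-MgCl2, DTT | incubation = 30 min preincubation with enzyme, 25 min cleavage at room temperature | detection = AMC fluorescence 355/460 nm | read-out basis = percent inhibition | controls = no-proteasome and no-compound wells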
PAD4 inh: PAD4 (human) enzyme inhibition | Q9UM07 | recombinant PAD4, RCA probe fluorescence polarization | inhibition, % at 6.36 µM | 0.41% of 330,000 active | AID 485272;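 active = percent inhibition above a cutoff equal to the mean of all tested compounds plus 3 SD, cut at about 15% in these data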;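 also: 0% = PAD4 with RCA probe and DMSO and 100% = probe without PAD4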
GSTO1 counter: counter-screen for RBBP9 inhibitors: inhibitors of human GSTO1. P78417. recombinant GSTO1, activity-based probe fluorescence polarization. 1.1% of 300,000 active. inhibition, % at 5.96 µM;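 active = inhibition above the campaign mean inhibition plus 3 SD, cut at about 35% in these data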;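 also: 0% = GSTO1-1 with DMSO and 100% = wells lacking GSTO1-1 enzyme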
Target sequence (P78417 whole entry, looked up): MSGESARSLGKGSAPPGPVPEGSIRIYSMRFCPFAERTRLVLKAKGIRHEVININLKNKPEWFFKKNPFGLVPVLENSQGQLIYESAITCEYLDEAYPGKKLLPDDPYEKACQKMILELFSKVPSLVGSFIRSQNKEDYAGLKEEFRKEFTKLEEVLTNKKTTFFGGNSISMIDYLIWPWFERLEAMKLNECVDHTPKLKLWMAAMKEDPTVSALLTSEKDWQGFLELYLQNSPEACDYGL
PAD4 FP conf: confirmation of human PAD4 inhibitors; recombinant PAD4, RCA probe fluorescence polarization; shares compounds with PAD4 inh; inhibition, % at 6.36 µM; 28% of 1,200 active;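 active = mean inhibition across replicates above the hit cutoff set by the earlier primary screen, cut at about 15% in these data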;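 also: inhibitors block active-site labeling by the probe so polarization falls; 0% = PAD4 with probe and DMSO and 100% = probe without PAD4 enzyme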
* marks the source's active call; other numbers are inactive results; i = inactive; nt = not tested or not shown; + = active, no number. In the library only some 1.6% were active in any assay of this set; here they are far more common.

SMILES	CTSL1 counter	TDP2 absorb	HKDC1 inh	UCH37 inh	PAD4 inh	GSTO1 counter	PAD4 FP conf
COc1cccc2cc(C(=O)NCCc3ccccc3)oc12	-1	-4	-3	-1	17*	-3	14
O=C(O)CN1C(=O)/C(=C/c2ccsc2)SC1=S	2	15	-5	12	0	0	nt
COc1cccc(CNC(=O)Cn2c(=O)oc3ccccc32)c1OC	0	-6	-3	7	-3	-1	nt
COc1ccc2c(c1)CCc1sc(NC(=O)c3ccco3)nc1-2	-2	nt	19	0	-4	2	nt
Cc1ccc2sc(C)[n+](CCCS(=O)(=O)[O-])c2c1	0	0	-11	1	17*	2	-2
Cc1ccccc1C(=O)NNC(=O)CSc1nc2ccccc2c(=O)[nH]1	18*	2	-4	3	23*	14	-4
CS/C(=N\S(=O)(=O)c1cccs1)NC(=O)CSc1nc2ccccc2s1	-1	4	22	6	18*	-26	7
Cc1nonc1OC(C)CNc1ccc([N+](=O)[O-])cc1 (centres undefined)	-2	-2	-1	6	56*	3	6
NC(=NOCc1ccc([N+](=O)[O-])cc1)c1ccccn1	nt	nt	nt	4	nt	nt	nt
COc1ccccc1N(CC(=O)NN=Cc1ccc(SC)cc1)S(C)(=O)=O	nt	nt	nt	-10	nt	nt	nt
CCOc1ccc(C=NNC(=O)c2ccccc2Cl)cc1CN1CC2CC(C1)c1cccc(=O)n1C2 (centres undefined)	nt	nt	nt	6	nt	nt	nt
Nc1nonc1-n1nnc(C(=O)N/N=C/c2cccnc2)c1CSC1=NCCS1	-6	-4	-3	nt	35*	-17	10
NC(=O)c1ccc(NC(=O)CSC(=O)c2ccccc2)cc1	nt	-1	-1	16	17*	nt	8
CN(Cc1c(C(=O)NN=Cc2ccc(O)cc2)nnn1-c1nonc1N)c1ccccc1	nt	nt	nt	6	nt	nt	nt
Cc1cc2ncn(-c3ncccc3[N+](=O)[O-])c2cc1C	-2	-9	-1	2	87*	7	-1
CC(C)N1CC=C2C(C#N)=C(N)C(C#N)(C#N)C(c3ccccc3)C2C1 (centres undefined)	8	-3	12	-13	6	9	nt
Cc1ccc(-n2c(C)cc(C=NNC(=O)c3ccncc3)c2C)cc1C	nt	nt	nt	9	nt	nt	nt
CCOC(=O)c1ccc(N2N=C(C)/C(=C/C=C/c3ccco3)C2=O)cc1	0	4	-1	8	-6	5	nt
Cc1ccnc(NC(=O)c2cc3cc(F)ccc3s2)c1	1	-5	2	6	17*	-8	25*
Cc1ccc(C2=Nc3ccccc3SC(c3cccc([N+](=O)[O-])c3)C2)cc1 (centres undefined)	-3	-9	0	-1	18*	6	-6
O=[N+]([O-])c1c(Nc2ccc(O)cc2)cc(Cl)c2nonc12	5	-10	17	14	22*	5	11
CCOC(=O)C1=C(C)NC(=O)C(C#N)C1c1ccco1 (centres undefined)	12	-3	-3	1	18*	-7	2
COc1cc(C=NNc2ccccc2C(F)(F)F)ccc1O	nt	nt	nt	3	nt	nt	nt
CCn1c2ccccc2c2cc(/C(C)=N/O)ccc21	1	6	6	nt	16*	6	0
CN(C)c1ccc(C=Nn2ncc3ccccc32)cc1	nt	nt	nt	-72	nt	nt	nt
SMILES	CTSL1 counter	TDP2 absorb	HKDC1 inh	UCH37 inh	PAD4 inh	GSTO1 counter	PAD4 FP conf
O=C(CN1CCN(c2ccccn2)CC1)Nc1nc2ccccc2s1	-4	4	-2	4	18*	8	6
COc1ccc(/C=C2\SC(=O)N(CC(=O)NNC(=O)c3ccccc3O)C2=O)cc1	-2	4	-16	-13	-9	8	nt
CCn1c(CSc2nnc(-c3ccncc3)n2C)nc2cc(C(=O)O)ccc21	-2	14	-4	-4	52*	34	62*
CC(=NNC(=O)c1ccn(C)n1)c1ccco1	nt	nt	nt	4	nt	nt	nt
O=C(OCn1ncc(Br)c(Br)c1=O)c1ccccc1Cl	5	nt	29	3	34*	37*	32*
Cc1cccc(COc2ccc(C=NNC(=O)c3nnn(-c4nonc4N)c3COc3ccc(F)cc3)cc2)c1	nt	nt	nt	-16	nt	nt	nt
CC(=O)C[C@H](O)CC(=O)[C@H]1OC(=O)CC/C=C\Cc2ccccc21	nt	12	0	0	22*	nt	0
O=C(CN(CCc1ccccc1)S(=O)(=O)c1ccc(Br)cc1)NN=Cc1ccc2c(c1)OCO2	nt	nt	nt	-2	nt	nt	nt
CC1=C(/C=C/C(C)=N\NC(=O)c2ccncc2)C(C)(C)CCC1	0	18	1	nt	-2	8	nt
COc1cccc(C2=CC(c3ccc(OC)c(OC)c3)NC(=S)N2)c1 (centres undefined)	4	-10	0	-49	30*	-6	56*
Cc1ccccc1-n1sc2cc(F)ccc2c1=O	-1	13	4	2	21*	9	28*
COCCNC(=O)C(c1ccncc1)N(C(=O)Cn1nnc2ccccc21)c1ccc(OC)cc1 (centres undefined)	-2	12	-1	1	16*	15	19*
Cc1ccccc1N1CCN(C(=S)c2ccc([N+](=O)[O-])cc2)CC1	4	-2	-4	4	20*	-1	2
CCSc1ccc(-c2nn(-c3ccccc3)cc2/C=C(/C#N)C(=O)NCCCOC)cc1	2	0	8	i	18*	-5	32*
COc1ccccc1C1CC(c2cccs2)=Nc2ccccc2S1 (centres undefined)	-2	11	-1	3	23*	1	2
CC(=NNC(=O)c1ccncc1)c1ccc(N2CCOCC2)cc1	nt	nt	nt	8	nt	nt	nt
O=C(NCCc1ccccc1)C(=NO)c1ccccc1	nt	nt	nt	0	nt	nt	nt
O=C(OCn1ncc(Cl)c(Cl)c1=O)c1cccc(C(F)(F)F)c1	-1	nt	35	2	32*	21	20*
COc1cccc(C=NNC(=O)c2ccc3nc[nH]c3c2)c1	nt	nt	nt	7	nt	nt	nt
CCOC(=S)NC(=NS(C)(=O)=O)c1ccccc1	nt	nt	nt	2	nt	nt	nt
N#CCCN(C(=O)Cn1nc(C(=O)O)c2ccccc2c1=O)c1ccccc1	-2	4	-2	4	103*	5	0
COC(=O)C(Cc1ccccc1)NC(=O)C(CC(C)C)NC(=O)OC(C)(C)C (centres undefined)	11	0	-13	0	0	4	nt
C=CCn1c(NC)cc(=O)n(C)c1=O	-2	-4	-1	2	20*	7	6
Cc1cccc2c1NC(C)CC2C (centres undefined)	3	-2	-2	1	15*	19	5
CC(C)(C)c1ccc(Cn2nnc3c(=O)[nH]c(C4CCN(C(=O)Cc5cccs5)CC4)nc32)cc1	2	-4	10	1	37*	9	-6
